The values that follow come from the RNAGym collection of RNA variant scans (doi:10.1126/science.aae0568).

Sequences and labels used below:
B1: tRNA (parent)
chain: GUUCCGUUGGCGUAAUGGUAACGCGUCUCCCUCCUAAGGAGAAGACUGCGGGUUCGAGUCCCGUACGGAACG

This sample holds only a part of the variants without activity.

The variants in this series derive from B1. In words: yeast fitness relative to wild type (ratio to wild type); higher = fitter; tRNA-Arg(CCU), competitive growth, 37 C, YPD. Put shortly: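 Start and end populations of a pooled competition were compared by 100-nucleotide paired-end sequencing of gene amplicons. The Saccharomyces cerevisiae strains carried tRNA-Arg(CCU) gene variants at the native genomic locus, synthesised with a 3% per-site mutation rate at 69 sites, and competed in YPD at 37°C for 24 hours in six parallel replicates. Darwinian fitness relative to wild type was based on the change in genotype frequencies. Genotypes required ≥ 100 starting reads, and estimates < 0.5 were set to 0.5.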
As to U7G G41C A69C, the yeast fitness was at most 0.5.

Take U8A A14G C31U G58A C61G C66U: the yeast fitness is at most 0.5.

U7C C24G: the yeast fitness came to 0.645.

Turning to U7G C29G C46U G50U, the yeast fitness was at most 0.5.

As for U8A A14C C31A, the yeast fitness was 0.571.

For the variant U8A A14C C31A G41C C49A, the yeast fitness came to 0.562.

Regarding U8A A20C U35A G38C, the yeast fitness was at most 0.5.

On to U7C C11A C30G C66U A69U, for which the yeast fitness was at most 0.5.

Regarding U7G C55G, the yeast fitness is 0.655.

For U7G U35A A43C, the yeast fitness is 0.532.

In the case of U7C C33G, the yeast fitness was determined as 0.58.

As for U7C G41A A42C G50C, the yeast fitness stood at 0.592.

As to U7G A15C C24U A43G G51A U54C G67C, the yeast fitness was determined as 0.78.

Consider U7C C27U, for which the yeast fitness came to 0.875.

As to U8A C11G C34G C60G A65U, the yeast fitness was at most 0.5.

As to U7G C62U, the yeast fitness was 0.893.

As to U7C G38A G50A G58A U59A, the yeast fitness turned out to be 0.579.

As to U7G U13A, the yeast fitness was found to be 0.898.

For U7C C29G, the yeast fitness worked out at 0.677.

With U7C C29U, the yeast fitness was determined as 0.754.

Turning to U8A A14G C49G, the yeast fitness worked out at 0.538.

Consider U7C G9A U13C A21U G56A, for which the yeast fitness was at most 0.5.

In the case of U8A C11U G25A C33A A40U, the yeast fitness was at most 0.5.

Turning to U7C C11U A37C, the yeast fitness was at most 0.5.

As to U7C U8A C62U, the yeast fitness is at most 0.5.

As to U8A A20U A21U G25A A43U, the yeast fitness was found to be 0.584.

In the case of U7C G68A, the yeast fitness is 0.87.

Turning to U7C C22A A45C C46U, the yeast fitness is at most 0.5.

For the variant U7G G25C G56A, the yeast fitness was 0.697.

In the case of U7C G9C G23A A36C C66A, the yeast fitness is 0.544.

For the variant U8A A15U C29G G41A C49G A57G, the yeast fitness is at most 0.5.

For U7G C29G C46U A65U, the yeast fitness was at most 0.5.

On to U7G U35A C49G C60A, for which the yeast fitness is at most 0.5.

For U7G G38A A40G C66A, the yeast fitness is at most 0.5.

Take U7C U26A: the yeast fitness worked out at 0.777.

Take U7C U26G: the yeast fitness was 0.649.

U7G A65G C66U: the yeast fitness came out at 0.876.

On to U7G G23A C29U A36U, for which the yeast fitness was at most 0.5.

With U8A A43U C55U, the yeast fitness was 0.537.

In the case of U7G C22G U28A C31G C55A G68C, the yeast fitness was at most 0.5.

On to U8A C11A G56C, for which the yeast fitness was at most 0.5.

Take U8A A14G: the yeast fitness was found to be 0.632.

Take U8A A14C: the yeast fitness is 0.692.

For U8A A14G C46U G50C C55U A57U C62G A70U, the yeast fitness was at most 0.5.

On to U8A A20U A70C, for which the yeast fitness came out at 0.56.

Take U7C U64A: the yeast fitness is 0.923.

As to U7G G10C G44C A69U, the yeast fitness came out at 0.617.

For the variant U7C U53G, the yeast fitness is at most 0.5.

U7G C24U A45G: the yeast fitness is 0.601.

U7G C27G U28G: the yeast fitness worked out at 0.531.

With U7C U35C, the yeast fitness was 0.86.

As to U7G C27G C30A C62G, the yeast fitness was at most 0.5.

On to U7C U8A C27U, for which the yeast fitness is at most 0.5.

Regarding U8A A36U C55G U59C, the yeast fitness was 0.579.

Turning to U7C U32C C33G A70G, the yeast fitness was at most 0.5.

On to U7C C34U A45C C60G A65C, for which the yeast fitness is at most 0.5.

U7G C24U C33U: the yeast fitness stood at 0.568.

Take U8A A40U A70C: the yeast fitness stood at 0.547.

As for U7G U32A U35C C61G, the yeast fitness is at most 0.5.

Regarding U7C C33G A40G, the yeast fitness is at most 0.5.

On to U7C U32G G68C, for which the yeast fitness was at most 0.5.

As for U7C C46U C61A G67A, the yeast fitness was 0.561.

On to U7G U13C C31U, for which the yeast fitness came out at 0.903.

For U7C C31U A57U A69C, the yeast fitness was at most 0.5.

As for U7G G12C G23C C29G A57U C60A G68C, the yeast fitness is at most 0.5.

Take U7C C33A A40U A57C: the yeast fitness was found to be 0.662.

For U7G A70U, the yeast fitness came to 1.01.

Turning to U7C C11G U32G, the yeast fitness was at most 0.5.

Consider U7C C34U C49A G56C C62A A65C, for which the yeast fitness is at most 0.5.

For U7C A40G A42G G48A G56C, the yeast fitness was at most 0.5.

For U7C G48C, the yeast fitness worked out at 0.828.

For the variant U7C G48A, the yeast fitness was found to be 0.884.

With U7C U13C C31G C34U C55U G58A C61U, the yeast fitness was at most 0.5.

As to U7G U19C, the yeast fitness turned out to be 0.767.

On to U7C G9A U13C A21U G38C C46A, for which the yeast fitness was at most 0.5.

As to U8A C11A C24U G67C, the yeast fitness is at most 0.5.

On to U8A A20C U35A G38C A69U, for which the yeast fitness came to 0.597.

Take U7G C30U U47A: the yeast fitness was at most 0.5.

Consider U7C U28C C55U, for which the yeast fitness is at most 0.5.

Take U7C C33G A37G A70G: the yeast fitness is at most 0.5.

With U7C A42U A70U, the yeast fitness came out at 0.584.

With U7C U8A A20G C24G U64C, the yeast fitness is at most 0.5.

Take U8A A43G: the yeast fitness is 0.742.

Take U7G C30U G38A G50A: the yeast fitness is 0.589.

As to U7C G17A C62U, the yeast fitness is at most 0.5.

As for U7G A20G C27U C49G G52C A70G, the yeast fitness is at most 0.5.

Consider U7C C29A A65G, for which the yeast fitness was at most 0.5.

In the case of U7C A37G C49A, the yeast fitness is at most 0.5.

On to U7G G39A C66U A69U, for which the yeast fitness was at most 0.5.

Take U7C G17C A20G C27A G48A: the yeast fitness came to 0.509.

As to U7G A15G, the yeast fitness worked out at 0.913.

Take U7G G41C G58C: the yeast fitness was at most 0.5.

Take U7C C31G A45U: the yeast fitness was at most 0.5.

In the case of U7G G39C A57G, the yeast fitness is at most 0.5.

As for U7C C30U C61A, the yeast fitness is at most 0.5.

For the variant U7C G41A A42C G50C G67C, the yeast fitness was at most 0.5.

As to U8A C11A A36G C61G, the yeast fitness is at most 0.5.

For U7C C34U G52C, the yeast fitness amounted to 0.579.

For U7C C31G C33A C66A, the yeast fitness is at most 0.5.

For the variant U7G C27U, the yeast fitness is 0.792.

In the case of U7G C31U C33G A42U, the yeast fitness is 0.563.

Take U7G A36C: the yeast fitness was found to be 0.614.

As for U7G U28C G41C G58C, the yeast fitness was at most 0.5.

As to U7C A57U, the yeast fitness came out at 0.749.

For U7C G17A C55A, the yeast fitness was at most 0.5.

Consider U7C U53A A70G, for which the yeast fitness is at most 0.5.

Regarding U8A A36U C55G G58A U59C A69C, the yeast fitness is at most 0.5.

Take U7G C29A C34A C62A: the yeast fitness is at most 0.5.

For U7C A45C A70G, the yeast fitness was at most 0.5.

In the case of U8A A21G C27U G52C, the yeast fitness was at most 0.5.

In the case of U7G A57G, the yeast fitness amounted to 0.72.

On to U8A C11A C31G, for which the yeast fitness was at most 0.5.

Turning to U7G C11U G12C C33U G58C, the yeast fitness was at most 0.5.

For U7G C11A C22G C30G, the yeast fitness was at most 0.5.

As to U7G A14U U19A C22U C61A, the yeast fitness is at most 0.5.

For the variant U7G G56A C62A, the yeast fitness came out at 0.572.

On to U7C C22G C24A G25C C66G, for which the yeast fitness is at most 0.5.

For U7G U59G, the yeast fitness was found to be 0.705.

As for U7G A21G U26C C31A G38C, the yeast fitness was at most 0.5.

For U7G C27G A40U C49G, the yeast fitness was at most 0.5.

Turning to U7C U13A C24U G50U G51A U59A A65C, the yeast fitness is at most 0.5.

As for U7G A15G U19C A21G G41A, the yeast fitness stood at 0.535.

As for U7G U19A C22G C24G A40G C55G G68C, the yeast fitness is at most 0.5.

With U7G G39A C55U G68C, the yeast fitness is 0.594.

Consider U7G A15C U16A C33G A37C C49A U53C, for which the yeast fitness is at most 0.5.

Take U7C U16G C29U C31A C46U: the yeast fitness came to 0.566.

On to U7G C22G G50A, for which the yeast fitness is 0.514.

Regarding U7C C62U, the yeast fitness is 0.802.

U7C C62G: the yeast fitness came to 0.61.

Take U7C C27U A43U C61U: the yeast fitness is at most 0.5.

Turning to U8A A40G C61G, the yeast fitness is at most 0.5.

Turning to U7C U32G, the yeast fitness came to 0.576.

On to U7C G18A G41A A42C G50C A70G, for which the yeast fitness was at most 0.5.

In the case of U8A C11U, the yeast fitness was determined as 0.633.

With U7G G25C, the yeast fitness turned out to be 0.958.

Take U7C C49A C62U A70U: the yeast fitness was at most 0.5.

Turning to U7G A21C U59A, the yeast fitness is at most 0.5.

U7G A21C G44C A69U: the yeast fitness is at most 0.5.

With U7G U26C C49G, the yeast fitness was at most 0.5.

Take U7G U8C A70U: the yeast fitness came out at 0.588.

In the case of U7G C11G C34U G41A, the yeast fitness came out at 0.525.

In the case of U7C G63C, the yeast fitness is 0.611.

In the case of U7C C30U, the yeast fitness was determined as 0.826.

U7G C30U A36G C55G: the yeast fitness is at most 0.5.

With U7C G10C C24U C46U G63C, the yeast fitness was at most 0.5.

On to U7C C49U, for which the yeast fitness came to 0.873.

Turning to U7C C11A, the yeast fitness came out at 0.556.

For the variant U7C G41A A42C G50C A70G, the yeast fitness was determined as 0.571.

Regarding U7G U28C, the yeast fitness amounted to 0.808.

With U7C G44C, the yeast fitness amounted to 0.84.

As for U7C C30U C34A C46U G58A A65U, the yeast fitness was at most 0.5.

Consider U7C C49G G63A, for which the yeast fitness worked out at 0.748.

As for U7C C22U C29G G56A A70U, the yeast fitness is at most 0.5.

On to U7G G41A, for which the yeast fitness came out at 0.776.

In the case of U7C A37C C60G G63A A65U A70C, the yeast fitness was at most 0.5.

For U7C G9A C31G, the yeast fitness is 0.77.

Consider U7C G12A C31U G52A, for which the yeast fitness was at most 0.5.

With U7C C33U G67A, the yeast fitness is at most 0.5.

Take U7G C34A: the yeast fitness turned out to be 0.757.

As to U7C A43G U47C U59C, the yeast fitness is at most 0.5.

Regarding U7G A40U, the yeast fitness came out at 0.985.

On to U7G C27G G39C U47C C49G A57G, for which the yeast fitness is at most 0.5.

Take U7G A14G U35G C46A G63C A65U: the yeast fitness was at most 0.5.

For the variant U7C C11A C27G A57G, the yeast fitness is at most 0.5.

As to U7G C31U A69U, the yeast fitness stood at 0.628.

As to U7C G67U A70U, the yeast fitness was 0.544.

On to U7C G41U G58C, for which the yeast fitness is at most 0.5.
